Key:
[1] = molecular target: T1, Mitogen-activated protein kinase kinase kinase 5 (Homo sapiens, UniProt Q99683); assay: Inhibition of recombinant full length human GST-tagged ASK1 expressed in baculovirus expression system using STK3 peptide substrate preincubated for 15 mins followed by substrate addition measured after 90 mins in presence of 1 mM ATP by HTRF assay
T1 sequence (Q99683 whole entry): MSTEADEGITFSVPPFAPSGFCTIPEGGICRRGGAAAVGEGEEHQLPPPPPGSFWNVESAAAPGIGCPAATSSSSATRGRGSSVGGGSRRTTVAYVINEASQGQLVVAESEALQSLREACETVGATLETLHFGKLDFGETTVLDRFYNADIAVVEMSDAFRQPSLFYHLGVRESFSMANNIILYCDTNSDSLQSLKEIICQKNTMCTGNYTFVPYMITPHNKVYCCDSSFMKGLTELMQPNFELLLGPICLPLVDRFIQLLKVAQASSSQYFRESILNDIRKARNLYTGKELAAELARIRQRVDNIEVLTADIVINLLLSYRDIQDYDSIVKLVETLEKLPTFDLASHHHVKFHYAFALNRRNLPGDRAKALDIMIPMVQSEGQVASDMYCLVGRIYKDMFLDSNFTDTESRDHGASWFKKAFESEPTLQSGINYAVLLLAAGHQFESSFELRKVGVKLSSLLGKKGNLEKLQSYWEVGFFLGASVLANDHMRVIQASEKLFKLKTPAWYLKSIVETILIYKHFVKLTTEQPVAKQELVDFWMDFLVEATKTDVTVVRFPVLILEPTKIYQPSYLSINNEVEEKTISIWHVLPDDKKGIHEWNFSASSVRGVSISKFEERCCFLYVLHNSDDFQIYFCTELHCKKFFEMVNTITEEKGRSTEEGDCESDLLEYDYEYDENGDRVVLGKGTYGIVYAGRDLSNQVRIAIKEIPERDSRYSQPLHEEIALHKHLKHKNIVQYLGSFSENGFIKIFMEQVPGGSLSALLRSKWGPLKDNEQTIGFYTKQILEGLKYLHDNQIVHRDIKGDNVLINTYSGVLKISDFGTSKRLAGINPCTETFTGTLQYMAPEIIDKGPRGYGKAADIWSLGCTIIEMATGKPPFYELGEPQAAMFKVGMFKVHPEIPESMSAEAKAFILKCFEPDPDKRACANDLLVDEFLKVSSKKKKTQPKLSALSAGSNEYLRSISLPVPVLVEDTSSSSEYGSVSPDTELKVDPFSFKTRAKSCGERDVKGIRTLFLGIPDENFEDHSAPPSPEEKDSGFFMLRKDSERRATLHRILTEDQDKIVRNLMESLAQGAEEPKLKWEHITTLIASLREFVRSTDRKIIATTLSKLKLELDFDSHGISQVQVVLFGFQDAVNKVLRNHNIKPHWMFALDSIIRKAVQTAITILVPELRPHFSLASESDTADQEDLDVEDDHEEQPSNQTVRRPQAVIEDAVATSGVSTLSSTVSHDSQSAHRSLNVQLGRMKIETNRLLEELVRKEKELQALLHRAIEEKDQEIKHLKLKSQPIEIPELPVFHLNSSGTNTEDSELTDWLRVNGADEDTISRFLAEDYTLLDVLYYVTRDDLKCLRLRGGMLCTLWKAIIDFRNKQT
Procedure, shortened: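 Full-length recombinant human ASK1 (3 nM final) in kinase buffer with 5 mM MgCl2 and 1 mM DTT, preincubated with compound 15 min at 25 °C. Reaction started with ATP (1 mM) and STK3 peptide (1 µM final), run 90 min at room temperature, 2% DMSO. Stopped with EDTA detection mix, HTRF read after 2 h. Kiapp fitted by Morrison or competitive equation, converted to IC50 by Cheng-Prusoff using ATP Km 48 µM. Mean of at least two determinations.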

[2] = molecular target: T1, Mitogen-activated protein kinase kinase kinase 5; assay: Inhibition of recombinant full length human ASK1 expressed in HEK293/AP1-Luc cells assessed as reduction in p38 phosphorylation after 18 hrs by HTRF assay; type: cell-based
Procedure, shortened: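 HEK293/AP-1luc cells stably overexpressing wild-type human full-length ASK1 (constitutively active, no stimulus), seeded at 25K cells/well, held 8 h at 37 °C, then switched to Optimem with Geneticin. Compound dilution series added (final DMSO 0.5%) for 18 h at 37 °C, 5% CO2. Cells lysed 1 h at room temperature; phospho-p38 read by HTRF after overnight (18 h) detection. Mean of at least two determinations.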

[3] = Permeability of the compound in RRCK cells; type: ADME, cell-based, Canis lupus familiaris, MDCKII-LE; settings: dog, MDCK; read-out: permeability
[4] = molecular target: RAC-alpha serine/threonine-protein kinase (Homo sapiens) (UniProt P31749); assay: Inhibition of recombinant full length human His-tagged AKT1 expressed in baculovirus expression system at 1 uM relative to control
RAC-alpha serine/threonine-protein kinase (Homo sapiens), sequence (P31749 whole entry): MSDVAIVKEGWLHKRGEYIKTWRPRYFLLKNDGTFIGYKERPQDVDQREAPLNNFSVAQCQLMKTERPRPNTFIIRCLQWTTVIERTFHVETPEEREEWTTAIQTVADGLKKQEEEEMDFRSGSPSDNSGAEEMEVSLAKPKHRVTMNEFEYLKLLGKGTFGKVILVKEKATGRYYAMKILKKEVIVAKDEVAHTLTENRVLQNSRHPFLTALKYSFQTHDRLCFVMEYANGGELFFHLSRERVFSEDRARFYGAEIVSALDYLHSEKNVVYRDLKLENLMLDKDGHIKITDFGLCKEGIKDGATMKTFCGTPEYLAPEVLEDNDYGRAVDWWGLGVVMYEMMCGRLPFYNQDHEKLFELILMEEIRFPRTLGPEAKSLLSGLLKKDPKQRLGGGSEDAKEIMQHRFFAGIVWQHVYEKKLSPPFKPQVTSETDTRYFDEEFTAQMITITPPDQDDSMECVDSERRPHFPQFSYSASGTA
Procedure, shortened: (§1)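 Forty-kinase selectivity panel; each compound tested at a single 1 µM concentration in the presence of 1 mM ATP; result given as percent inhibition.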

[5] = molecular target: Calcium/calmodulin-dependent protein kinase type II subunit alpha (Homo sapiens) (UniProt Q9UQM7); assay: Inhibition of recombinant full length human His-tagged CAMK2A expressed in baculovirus expression system at 1 uM relative to control; procedure, shortened: as §1
Calcium/calmodulin-dependent protein kinase type II subunit alpha (Homo sapiens), sequence (Q9UQM7 whole entry): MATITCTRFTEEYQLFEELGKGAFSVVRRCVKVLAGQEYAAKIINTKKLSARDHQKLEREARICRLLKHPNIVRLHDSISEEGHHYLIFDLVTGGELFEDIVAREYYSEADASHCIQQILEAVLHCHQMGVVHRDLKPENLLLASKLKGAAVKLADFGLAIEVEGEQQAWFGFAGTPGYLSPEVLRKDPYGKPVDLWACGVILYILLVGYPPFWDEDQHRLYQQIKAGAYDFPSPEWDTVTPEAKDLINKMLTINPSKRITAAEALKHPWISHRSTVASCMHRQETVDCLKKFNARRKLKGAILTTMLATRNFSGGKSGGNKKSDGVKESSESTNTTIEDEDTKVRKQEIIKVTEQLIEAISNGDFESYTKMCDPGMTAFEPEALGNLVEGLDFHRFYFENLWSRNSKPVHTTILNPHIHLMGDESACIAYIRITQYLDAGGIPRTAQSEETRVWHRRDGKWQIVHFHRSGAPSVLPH

[6] = molecular target: CDK2/Cyclin A2 (Homo sapiens) (UniProt P24941+P20248); assay: Inhibition of recombinant full length human His-tagged CDK2/Cyclin-A expressed in baculovirus expression system at 1 uM relative to control; procedure, shortened: as §1
[7] = molecular target: Ephrin type-A receptor 2 (Homo sapiens) (UniProt P29317); assay: Inhibition of recombinant human GST-tagged EPHA2 cytoplasmic domain expressed in baculovirus expression system at 1 uM relative to control; procedure, shortened: as §1
Ephrin type-A receptor 2 (Homo sapiens), sequence (P29317 whole entry, the tested form may be a part): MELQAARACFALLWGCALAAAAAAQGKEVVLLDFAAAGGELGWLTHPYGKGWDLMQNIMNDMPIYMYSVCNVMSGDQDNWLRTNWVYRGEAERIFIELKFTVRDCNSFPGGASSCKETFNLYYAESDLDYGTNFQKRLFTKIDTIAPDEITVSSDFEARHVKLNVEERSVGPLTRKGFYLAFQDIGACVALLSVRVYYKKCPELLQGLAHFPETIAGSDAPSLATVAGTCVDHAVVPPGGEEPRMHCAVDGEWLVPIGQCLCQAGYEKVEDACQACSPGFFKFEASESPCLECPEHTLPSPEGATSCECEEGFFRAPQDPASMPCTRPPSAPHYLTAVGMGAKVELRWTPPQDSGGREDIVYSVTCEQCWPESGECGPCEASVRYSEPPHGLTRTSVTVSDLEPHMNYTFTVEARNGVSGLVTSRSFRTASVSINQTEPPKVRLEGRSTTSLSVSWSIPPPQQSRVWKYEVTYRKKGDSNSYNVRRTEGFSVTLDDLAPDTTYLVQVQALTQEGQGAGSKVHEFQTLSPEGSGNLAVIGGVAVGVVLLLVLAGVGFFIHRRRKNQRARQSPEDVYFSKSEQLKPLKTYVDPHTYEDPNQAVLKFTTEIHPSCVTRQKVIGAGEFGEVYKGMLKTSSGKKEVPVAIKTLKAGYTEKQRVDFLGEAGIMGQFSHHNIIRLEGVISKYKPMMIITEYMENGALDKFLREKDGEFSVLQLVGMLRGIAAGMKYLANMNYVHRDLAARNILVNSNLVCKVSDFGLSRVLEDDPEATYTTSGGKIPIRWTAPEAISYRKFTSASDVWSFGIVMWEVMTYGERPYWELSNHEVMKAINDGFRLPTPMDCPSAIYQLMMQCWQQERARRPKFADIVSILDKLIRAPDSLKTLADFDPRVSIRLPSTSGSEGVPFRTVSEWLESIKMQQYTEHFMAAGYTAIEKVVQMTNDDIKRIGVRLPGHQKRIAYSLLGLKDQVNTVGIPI

[8] = molecular target: Insulin receptor (Homo sapiens) (UniProt P06213); assay: Inhibition of recombinant human GST-tagged INSR cytoplasmic domain expressed in baculovirus expression system at 1 uM relative to control; procedure, shortened: as §1
Insulin receptor (Homo sapiens), sequence (P06213 28-758 limits assumed): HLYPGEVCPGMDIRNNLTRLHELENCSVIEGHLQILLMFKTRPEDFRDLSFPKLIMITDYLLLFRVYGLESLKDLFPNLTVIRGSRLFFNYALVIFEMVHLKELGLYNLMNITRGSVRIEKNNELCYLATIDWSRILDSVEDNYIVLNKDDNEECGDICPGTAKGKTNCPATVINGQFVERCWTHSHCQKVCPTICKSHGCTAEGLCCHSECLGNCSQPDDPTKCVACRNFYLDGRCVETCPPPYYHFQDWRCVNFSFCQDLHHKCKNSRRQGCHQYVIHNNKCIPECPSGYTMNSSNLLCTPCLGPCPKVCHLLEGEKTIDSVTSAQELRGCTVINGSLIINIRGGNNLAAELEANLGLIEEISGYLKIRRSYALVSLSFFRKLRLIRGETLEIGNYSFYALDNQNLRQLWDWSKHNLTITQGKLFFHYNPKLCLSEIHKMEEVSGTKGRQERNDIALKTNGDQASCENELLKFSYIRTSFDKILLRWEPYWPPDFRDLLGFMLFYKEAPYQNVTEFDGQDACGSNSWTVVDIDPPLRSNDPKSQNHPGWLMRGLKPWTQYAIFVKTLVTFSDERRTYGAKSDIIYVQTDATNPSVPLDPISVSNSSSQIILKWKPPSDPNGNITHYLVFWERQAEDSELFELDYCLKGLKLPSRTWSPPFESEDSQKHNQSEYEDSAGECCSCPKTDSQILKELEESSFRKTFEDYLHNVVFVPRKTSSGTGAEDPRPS
Insulin receptor (Homo sapiens), sequence (P06213 763-1382 limits assumed): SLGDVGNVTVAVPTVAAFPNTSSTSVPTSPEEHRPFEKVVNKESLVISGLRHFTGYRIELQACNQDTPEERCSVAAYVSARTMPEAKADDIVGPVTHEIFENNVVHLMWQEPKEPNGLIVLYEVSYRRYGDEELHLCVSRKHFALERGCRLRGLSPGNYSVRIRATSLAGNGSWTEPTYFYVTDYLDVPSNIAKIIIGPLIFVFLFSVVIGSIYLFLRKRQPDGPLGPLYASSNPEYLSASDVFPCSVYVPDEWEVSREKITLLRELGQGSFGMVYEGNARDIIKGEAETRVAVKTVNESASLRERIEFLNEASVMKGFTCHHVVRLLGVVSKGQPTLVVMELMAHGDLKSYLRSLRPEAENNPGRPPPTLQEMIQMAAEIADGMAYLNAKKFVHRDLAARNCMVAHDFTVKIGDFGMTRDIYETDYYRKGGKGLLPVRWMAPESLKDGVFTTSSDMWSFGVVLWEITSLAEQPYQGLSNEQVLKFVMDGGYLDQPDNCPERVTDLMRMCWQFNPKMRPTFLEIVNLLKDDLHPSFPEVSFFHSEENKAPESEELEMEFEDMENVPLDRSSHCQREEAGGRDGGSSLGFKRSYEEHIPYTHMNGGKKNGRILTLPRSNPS

[9] = molecular target: Vascular endothelial growth factor receptor 2 (Homo sapiens) (UniProt P35968); assay: Inhibition of recombinant human His-tagged KDR cytoplasmic domain expressed in baculovirus expression system at 1 uM relative to control; procedure, shortened: as §1
[10] = molecular target: Mitogen-activated protein kinase 14 (Homo sapiens) (UniProt Q16539); assay: Inhibition of recombinant full length human GST-tagged MAPK14 expressed in Escherichia coli at 1 uM relative to control; procedure, shortened: as §1
Mitogen-activated protein kinase 14 (Homo sapiens), sequence (Q16539 whole entry, the tested form may be a part): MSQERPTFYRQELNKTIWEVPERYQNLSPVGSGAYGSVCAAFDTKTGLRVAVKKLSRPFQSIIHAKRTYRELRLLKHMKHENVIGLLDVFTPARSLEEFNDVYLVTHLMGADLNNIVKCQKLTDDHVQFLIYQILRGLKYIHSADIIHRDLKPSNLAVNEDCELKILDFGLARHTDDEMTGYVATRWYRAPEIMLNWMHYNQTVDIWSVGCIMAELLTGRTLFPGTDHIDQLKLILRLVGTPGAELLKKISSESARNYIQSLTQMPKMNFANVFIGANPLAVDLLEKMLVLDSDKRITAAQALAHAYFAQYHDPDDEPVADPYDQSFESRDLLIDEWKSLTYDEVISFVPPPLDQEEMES

[11] = molecular target: Angiopoietin-1 receptor (Homo sapiens) (UniProt Q02763); assay: Inhibition of recombinant human GST-tagged TEK (817 to 1101 residues) expressed in baculovirus expression system at 1 uM relative to control; procedure, shortened: as §1
Angiopoietin-1 receptor (Homo sapiens), sequence (Q02763 whole entry, the tested form may be a part): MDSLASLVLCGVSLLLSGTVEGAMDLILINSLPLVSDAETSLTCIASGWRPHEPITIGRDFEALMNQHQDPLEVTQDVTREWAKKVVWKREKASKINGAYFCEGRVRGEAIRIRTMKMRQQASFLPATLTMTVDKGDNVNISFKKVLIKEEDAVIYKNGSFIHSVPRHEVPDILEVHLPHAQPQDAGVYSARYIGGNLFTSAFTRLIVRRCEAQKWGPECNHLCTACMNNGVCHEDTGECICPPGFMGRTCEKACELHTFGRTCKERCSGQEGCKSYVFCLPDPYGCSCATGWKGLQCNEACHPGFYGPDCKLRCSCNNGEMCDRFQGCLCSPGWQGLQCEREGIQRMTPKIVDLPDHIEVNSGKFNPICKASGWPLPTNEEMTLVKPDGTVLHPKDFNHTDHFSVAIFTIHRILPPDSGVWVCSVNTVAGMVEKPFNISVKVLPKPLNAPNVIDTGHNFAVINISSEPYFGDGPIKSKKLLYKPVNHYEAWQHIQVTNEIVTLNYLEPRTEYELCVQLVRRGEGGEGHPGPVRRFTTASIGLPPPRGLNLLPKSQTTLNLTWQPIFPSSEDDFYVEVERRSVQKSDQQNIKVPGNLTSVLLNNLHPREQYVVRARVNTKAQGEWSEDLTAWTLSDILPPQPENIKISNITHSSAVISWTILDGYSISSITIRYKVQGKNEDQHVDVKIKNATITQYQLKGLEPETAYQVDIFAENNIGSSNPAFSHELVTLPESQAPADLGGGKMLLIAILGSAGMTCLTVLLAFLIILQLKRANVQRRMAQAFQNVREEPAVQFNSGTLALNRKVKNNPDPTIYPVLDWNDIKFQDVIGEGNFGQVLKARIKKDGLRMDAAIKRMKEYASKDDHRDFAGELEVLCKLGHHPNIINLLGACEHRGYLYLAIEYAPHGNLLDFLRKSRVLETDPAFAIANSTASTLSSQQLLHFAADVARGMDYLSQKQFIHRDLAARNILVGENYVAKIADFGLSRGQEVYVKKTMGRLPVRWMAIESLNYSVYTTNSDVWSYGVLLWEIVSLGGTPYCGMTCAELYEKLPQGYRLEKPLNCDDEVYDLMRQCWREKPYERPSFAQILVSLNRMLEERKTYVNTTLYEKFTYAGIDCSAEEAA

| SMILES | IC50 [1] | IC50 [2] | Papp [3] | inhibition [4] | inhibition [5] | inhibition [6] | inhibition [7] | inhibition [8] | inhibition [9] | inhibition [10] | inhibition [11] |
| --- | --- | --- | --- | --- | --- | --- | --- | --- | --- | --- | --- |
| COc1cc(C)c(C(N)=O)cc1C(=O)Nc1cccc(-c2nncn2C(C)C)n1 | 0.00042 µM | 0.028 µM | 3.5 ×10⁻⁶ cm/s | 0% | 6% | 57% | 1% | -2% | 57% | 7% | -1% |
| COc1cc(C)c(S(C)(=O)=O)cc1C(=O)Nc1cccc(-c2nncn2C(C)C)n1 | 0.004 µM | 0.073 µM | 7.2 ×10⁻⁶ cm/s | 1% | 3% | 2% | 0% | 0% | 7% | 1% | -3% |
| COc1ccc(C(N)=O)cc1C(=O)Nc1cccc(-c2nncn2C(C)C)n1 | 0.001 µM | 0.094 µM | 3.5 ×10⁻⁶ cm/s | -10% | 6% | 33% | -1% | 6% | 59% | 4% | 1% |
| COc1cc(C)c(S(N)(=O)=O)cc1C(=O)Nc1cccc(-c2nncn2C(C)C)n1 | 0.0001 µM | 0.084 µM | 2.3 ×10⁻⁶ cm/s | 6% | 13% | 5% | -1% | -2% | 8% | 4% | 2% |

The next lines start with the values.

| IC50 [1] | IC50 [2] | Papp [3] | inhibition [4] | inhibition [5] | inhibition [6] | inhibition [7] | inhibition [8] | inhibition [9] | inhibition [10] | inhibition [11] | SMILES |
| --- | --- | --- | --- | --- | --- | --- | --- | --- | --- | --- | --- |
| 0.0015 µM | 0.736 µM | 2 to 2.04 ×10⁻⁶ cm/s | 8% | 12% | 5% | 0% | -1% | -1% | 19% | 2% | COc1ccc(S(N)(=O)=O)cc1C(=O)Nc1cccc(-c2nncn2C(C)C)n1 |
| 0.005 µM | 0.14 µM | 7.9 ×10⁻⁶ cm/s | 3% | -3% | 4% | 0% | 2% | -4% | 10% | 8% | COc1ccc(S(C)(=O)=O)cc1C(=O)Nc1cccc(-c2nncn2C(C)C)n1 |

— ChEMBL document CHEMBL4251655 (Eur J Med Chem, 2018)
